# From PMC7286548 (Cell chemical biology, 2020)
# Tests used:
# PI5P4Kγ = target: T1, PI5P4Kγ (Homo sapiens, UniProt Q8TBX8); experiment: Radiometric TLC kinase assay; format: biochemical; settings: Fig. S1B-C
# T1 sequence (Q8TBX8 1-421): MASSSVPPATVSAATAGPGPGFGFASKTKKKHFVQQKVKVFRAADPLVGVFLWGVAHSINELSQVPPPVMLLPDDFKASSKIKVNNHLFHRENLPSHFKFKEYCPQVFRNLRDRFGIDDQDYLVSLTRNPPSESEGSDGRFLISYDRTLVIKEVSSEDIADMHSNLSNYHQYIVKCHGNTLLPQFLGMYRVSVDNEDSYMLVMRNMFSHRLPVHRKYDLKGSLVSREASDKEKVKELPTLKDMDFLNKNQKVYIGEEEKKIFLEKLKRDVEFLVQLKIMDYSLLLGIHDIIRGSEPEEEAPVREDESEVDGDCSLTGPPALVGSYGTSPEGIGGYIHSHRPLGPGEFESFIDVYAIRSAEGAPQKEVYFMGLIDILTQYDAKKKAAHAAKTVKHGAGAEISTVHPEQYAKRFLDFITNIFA
# PI5P4Kβ [1] = target: T2, PI5P4Kβ (Homo sapiens, UniProt P78356); experiment: Radiometric TLC kinase assay; format: biochemical
# T2 sequence (P78356 1-416): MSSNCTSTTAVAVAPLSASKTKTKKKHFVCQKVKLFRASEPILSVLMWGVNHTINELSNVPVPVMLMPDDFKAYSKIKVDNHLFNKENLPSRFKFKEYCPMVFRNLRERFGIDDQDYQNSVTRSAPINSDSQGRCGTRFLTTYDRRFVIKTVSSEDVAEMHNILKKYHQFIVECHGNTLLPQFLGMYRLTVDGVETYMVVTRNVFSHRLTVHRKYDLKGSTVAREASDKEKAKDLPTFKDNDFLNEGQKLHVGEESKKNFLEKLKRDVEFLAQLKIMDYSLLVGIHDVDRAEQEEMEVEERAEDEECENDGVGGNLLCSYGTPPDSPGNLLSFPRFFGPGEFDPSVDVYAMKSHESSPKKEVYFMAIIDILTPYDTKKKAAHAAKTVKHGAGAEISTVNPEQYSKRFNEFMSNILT
# Procedure, shortened: (§1)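 Purified PI5P4K (0.1 μg) was preincubated with DMSO or test compound at various concentrations in 50 mM HEPES pH 7.4, 10 mM MgCl2. Sonicated lipid substrate, 10 μM unlabeled ATP and [γ-32P]ATP were then added. Reaction ran 10 min at room temperature. Radiolabeled PI(4,5)P2 product was quantified by phosphorimager.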
# PI5P4Kα [2] = target: T3, PI5P4Kα (Homo sapiens, UniProt P48426); experiment: Radiometric TLC kinase assay; format: biochemical
# T3 sequence (P48426 1-406): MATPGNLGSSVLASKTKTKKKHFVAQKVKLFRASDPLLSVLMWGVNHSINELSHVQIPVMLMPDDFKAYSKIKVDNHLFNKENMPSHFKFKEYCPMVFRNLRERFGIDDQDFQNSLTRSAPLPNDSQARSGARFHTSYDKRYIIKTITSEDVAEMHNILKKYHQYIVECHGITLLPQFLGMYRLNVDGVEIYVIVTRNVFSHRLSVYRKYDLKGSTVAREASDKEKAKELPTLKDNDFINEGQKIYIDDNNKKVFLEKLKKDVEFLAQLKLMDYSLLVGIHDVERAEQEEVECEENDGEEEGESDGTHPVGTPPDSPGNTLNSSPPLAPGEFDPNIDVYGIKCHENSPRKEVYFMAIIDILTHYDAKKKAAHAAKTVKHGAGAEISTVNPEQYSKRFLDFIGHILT
# Procedure, shortened: as §1
# AML/ALL cell lines = experiment: 72 h Cell-Titer Glo proliferation assay; format: cell-based; settings: all six AML/ALL cell lines
# Procedure, shortened: (§2)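 Cells plated in 96- or 384-well format and treated with test compound over a concentration range for 72h. Viability read by CellTiter-Glo luminescence. Leukemia lines cultured per ATCC/DSMZ recommendations in 5% CO2. K562 and KU812F came from an outside lab.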
# PI4P5Kβ = PI4P5Kβ (Homo sapiens, UniProt O14986); experiment: Lipid kinase off-target inhibition assay; format: biochemical; settings: Fig. S3C
# PIKfyve [3] = target: T4, PIKfyve (Homo sapiens, UniProt Q9Y2I7); experiment: Fixed time-point ADP-Glo assay; format: biochemical
# K562 and KU812F = experiment: Proliferation of BCR-ABL translocation containing cell lines; format: cell-based; settings: Fig. S4C
# Procedure, shortened: as §2
# PIKfyve [4] = experiment: Vacuolar enlargement assay in Vero cells; format: cell-based
# PI5P4K = experiment: Competitive streptavidin pulldown after pre-treating HEK293T cells; format: cell-based
# Procedure, shortened: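 HEK293T cells grown to 90–95% confluence were pretreated 6h with DMSO or varying test compound concentrations, then washed twice in cold PBS. Lysis on ice 60 min with protease inhibitors, cleared 20,000 × g 15 min at 4°C, protein-equalized by BCA. Lysates were rotated overnight at 4°C with 1 μM biotinylated probe, then 2h at RT, then on streptavidin resin 2h at 4°C. Beads washed ×5, boiled in LDS 95°C 10 min, immunoblotted.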
# PIKfyve [5] = target: T4, PIKfyve; experiment: DiscoverX KINOMEScan; format: binding
# PI4P5Kγ = PI4P5Kγ (Homo sapiens, UniProt O60331); experiment: Lipid kinase off-target inhibition assay; format: biochemical; settings: Fig. S3C
# HeLa cells [6] = experiment: TFEB nuclear localization immunofluorescence; format: cell-based; settings: 0.25-1.0 μM overnight
# PI5P4Kα [7] = target: T3, PI5P4Kα; experiment: Intact electrospray MS covalent labeling; format: binding; settings: within 2 h; 5 μM inhibitor, 37°C
# Procedure, shortened: (§3)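 Intact mass read by LC-ESI-MS on reversed phase. Modified site mapped by TCEP (10 mM final) reduction, iodoacetamide (22.5 mM final) alkylation, Asp-N or Glu-C digestion overnight at 37°C, then nanoLC-MS.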
# HeLa cells [8] = experiment: RFP-GFP-LC3B tandem sensor autophagy flux assay; format: cell-based; settings: 1 μM, 16 hours
# Procedure, shortened: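 HeLa cells (DMEM, 10% FBS) on coverslip-bottomed dishes were transduced with 40 particles/cell of the RFP-GFP-LC3B tandem sensor and cultured 16–24h. They were then exposed to DMSO, 50 μM chloroquine or 1 μM test compound for 16h. Live imaging at 37°C in phenol red-free DMEM by spinning-disk confocal microscopy.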
# [9] = target: top off-targets except for BRK and ABL1; experiment: Z'LYTE kinase assay; format: biochemical; settings: Fig. S4A
# Procedure, shortened: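 ATP at apparent Km. Kinases tested were TYK2, RPS6KA4 (MSK2), CSNK2A2 (CK2α2), KIT and PDGFRB.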
# PI5P4Kβ [10] = target: T2, PI5P4Kβ; experiment: Intact electrospray MS covalent labeling; format: binding; settings: within 2 h; 5 μM inhibitor, 37°C
# Procedure, shortened: as §3
# PI4P5Kα = PI4P5Kα (Homo sapiens, UniProt Q99755); experiment: Lipid kinase off-target inhibition assay; format: biochemical; settings: Fig. S3C
# PI4P5Kα, sequence (Q99755 whole entry): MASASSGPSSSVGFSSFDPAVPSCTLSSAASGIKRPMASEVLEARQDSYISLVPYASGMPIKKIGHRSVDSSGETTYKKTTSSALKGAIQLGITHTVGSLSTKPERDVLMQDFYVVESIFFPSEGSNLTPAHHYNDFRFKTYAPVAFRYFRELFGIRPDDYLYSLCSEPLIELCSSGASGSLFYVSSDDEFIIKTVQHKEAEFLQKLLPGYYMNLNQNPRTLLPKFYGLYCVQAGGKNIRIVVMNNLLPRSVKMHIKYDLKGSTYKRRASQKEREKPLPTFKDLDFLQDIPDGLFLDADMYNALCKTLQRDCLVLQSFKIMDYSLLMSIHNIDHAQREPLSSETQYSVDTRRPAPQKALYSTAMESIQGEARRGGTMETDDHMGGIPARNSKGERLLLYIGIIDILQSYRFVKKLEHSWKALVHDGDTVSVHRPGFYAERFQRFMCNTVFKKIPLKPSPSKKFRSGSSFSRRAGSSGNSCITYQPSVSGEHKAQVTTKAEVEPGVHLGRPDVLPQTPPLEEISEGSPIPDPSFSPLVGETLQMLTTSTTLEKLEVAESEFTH
# T4 sequence (Q9Y2I7 whole entry): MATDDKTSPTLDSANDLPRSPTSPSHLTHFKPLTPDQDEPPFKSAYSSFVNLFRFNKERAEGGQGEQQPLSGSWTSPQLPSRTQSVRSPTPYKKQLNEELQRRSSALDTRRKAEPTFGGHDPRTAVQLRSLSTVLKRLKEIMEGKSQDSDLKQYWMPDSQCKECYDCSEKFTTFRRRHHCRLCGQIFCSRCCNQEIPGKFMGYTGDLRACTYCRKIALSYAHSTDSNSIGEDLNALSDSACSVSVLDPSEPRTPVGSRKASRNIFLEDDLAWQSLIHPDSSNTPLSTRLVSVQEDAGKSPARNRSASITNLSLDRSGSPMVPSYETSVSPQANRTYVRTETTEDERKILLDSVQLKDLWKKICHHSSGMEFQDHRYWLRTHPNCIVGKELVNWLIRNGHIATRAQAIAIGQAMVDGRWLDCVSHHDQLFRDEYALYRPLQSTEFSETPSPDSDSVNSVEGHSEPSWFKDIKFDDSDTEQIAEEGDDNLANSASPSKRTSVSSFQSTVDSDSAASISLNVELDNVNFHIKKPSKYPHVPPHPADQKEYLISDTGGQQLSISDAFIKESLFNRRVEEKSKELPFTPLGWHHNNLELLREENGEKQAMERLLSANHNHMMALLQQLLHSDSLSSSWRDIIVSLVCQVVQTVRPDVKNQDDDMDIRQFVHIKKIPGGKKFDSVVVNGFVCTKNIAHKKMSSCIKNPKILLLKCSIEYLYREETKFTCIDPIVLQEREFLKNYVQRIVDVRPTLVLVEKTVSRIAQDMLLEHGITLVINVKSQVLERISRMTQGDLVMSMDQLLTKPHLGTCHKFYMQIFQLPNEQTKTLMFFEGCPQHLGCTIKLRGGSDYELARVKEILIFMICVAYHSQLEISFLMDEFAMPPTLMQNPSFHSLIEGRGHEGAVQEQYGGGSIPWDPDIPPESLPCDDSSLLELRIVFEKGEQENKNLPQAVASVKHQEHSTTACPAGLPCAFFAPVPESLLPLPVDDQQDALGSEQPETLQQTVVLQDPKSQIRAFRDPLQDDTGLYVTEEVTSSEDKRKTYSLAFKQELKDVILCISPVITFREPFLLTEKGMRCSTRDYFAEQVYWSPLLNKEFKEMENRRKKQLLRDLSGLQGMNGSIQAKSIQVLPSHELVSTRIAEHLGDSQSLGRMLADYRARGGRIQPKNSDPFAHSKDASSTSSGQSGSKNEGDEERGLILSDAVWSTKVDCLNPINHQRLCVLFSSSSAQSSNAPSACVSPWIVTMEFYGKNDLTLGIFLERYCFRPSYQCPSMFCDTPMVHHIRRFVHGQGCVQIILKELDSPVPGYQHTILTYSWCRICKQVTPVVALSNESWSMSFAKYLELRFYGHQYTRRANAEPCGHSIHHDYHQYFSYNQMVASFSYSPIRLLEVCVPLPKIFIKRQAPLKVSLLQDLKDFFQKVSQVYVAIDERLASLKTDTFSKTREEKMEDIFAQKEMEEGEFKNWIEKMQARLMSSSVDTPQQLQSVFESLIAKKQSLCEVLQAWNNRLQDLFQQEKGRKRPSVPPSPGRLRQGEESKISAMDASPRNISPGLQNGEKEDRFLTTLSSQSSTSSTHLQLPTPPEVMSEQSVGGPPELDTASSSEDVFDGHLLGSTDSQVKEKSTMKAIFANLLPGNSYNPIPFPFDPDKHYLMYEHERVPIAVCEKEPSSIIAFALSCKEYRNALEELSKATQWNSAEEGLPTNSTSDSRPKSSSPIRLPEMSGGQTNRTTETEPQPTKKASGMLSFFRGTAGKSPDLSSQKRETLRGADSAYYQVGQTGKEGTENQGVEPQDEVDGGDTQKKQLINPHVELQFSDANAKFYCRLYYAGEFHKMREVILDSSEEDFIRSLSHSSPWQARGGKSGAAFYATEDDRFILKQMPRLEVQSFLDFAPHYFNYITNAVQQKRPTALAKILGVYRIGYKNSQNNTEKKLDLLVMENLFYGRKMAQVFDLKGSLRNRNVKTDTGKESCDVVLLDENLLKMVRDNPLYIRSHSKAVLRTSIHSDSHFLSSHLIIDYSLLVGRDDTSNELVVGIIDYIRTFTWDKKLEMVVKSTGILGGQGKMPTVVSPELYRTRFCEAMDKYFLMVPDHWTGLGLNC
# PI4P5Kβ, sequence (O14986 whole entry): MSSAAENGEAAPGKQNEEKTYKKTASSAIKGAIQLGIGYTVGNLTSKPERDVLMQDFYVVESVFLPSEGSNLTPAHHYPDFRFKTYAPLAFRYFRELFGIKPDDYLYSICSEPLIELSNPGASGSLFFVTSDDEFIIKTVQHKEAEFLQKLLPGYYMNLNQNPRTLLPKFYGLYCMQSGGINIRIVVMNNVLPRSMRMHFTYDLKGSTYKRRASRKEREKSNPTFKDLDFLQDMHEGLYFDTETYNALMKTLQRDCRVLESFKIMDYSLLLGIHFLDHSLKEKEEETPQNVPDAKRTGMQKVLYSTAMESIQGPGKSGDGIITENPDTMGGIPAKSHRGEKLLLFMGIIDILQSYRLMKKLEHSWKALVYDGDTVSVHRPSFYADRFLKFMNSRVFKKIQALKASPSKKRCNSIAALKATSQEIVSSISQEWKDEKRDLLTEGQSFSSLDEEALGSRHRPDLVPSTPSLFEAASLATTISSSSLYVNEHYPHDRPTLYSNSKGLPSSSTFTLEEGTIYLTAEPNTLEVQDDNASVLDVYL
# PI4P5Kγ, sequence (O60331 whole entry): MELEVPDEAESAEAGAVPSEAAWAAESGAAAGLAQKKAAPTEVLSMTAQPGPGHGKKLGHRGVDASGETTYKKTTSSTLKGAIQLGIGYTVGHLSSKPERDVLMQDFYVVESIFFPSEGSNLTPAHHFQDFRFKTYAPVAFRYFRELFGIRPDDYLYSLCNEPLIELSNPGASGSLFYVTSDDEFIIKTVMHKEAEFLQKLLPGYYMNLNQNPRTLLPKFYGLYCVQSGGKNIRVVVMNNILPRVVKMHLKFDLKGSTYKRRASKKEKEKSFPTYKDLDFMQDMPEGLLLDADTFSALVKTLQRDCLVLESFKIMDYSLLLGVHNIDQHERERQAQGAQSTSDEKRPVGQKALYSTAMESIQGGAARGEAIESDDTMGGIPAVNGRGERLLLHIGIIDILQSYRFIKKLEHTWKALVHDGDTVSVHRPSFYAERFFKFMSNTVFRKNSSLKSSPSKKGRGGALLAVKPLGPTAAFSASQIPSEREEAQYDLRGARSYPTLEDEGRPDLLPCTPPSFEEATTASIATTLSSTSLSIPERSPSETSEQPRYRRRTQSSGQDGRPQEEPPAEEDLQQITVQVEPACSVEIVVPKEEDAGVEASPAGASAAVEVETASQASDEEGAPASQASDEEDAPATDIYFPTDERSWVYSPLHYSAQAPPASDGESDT
compound,measurement,setting,value
"CN(C)C/C=C/C(=O)Nc1cccc(C(=O)Nc2ccc(Nc3nccc(-c4cccnc4)n3)cc2)c1 [JNK-IN-7, reference compound]",inhibition of kinase activity (in words),PI5P4Kγ,inhibit
same,inhibition of kinase activity (in words),PI5P4Kβ [1]; Fig. S1B-C,inhibit
same,inhibition of kinase activity (in words),PI5P4Kα [2]; Fig. S1B-C,inhibit
CN(C)C/C=C/C(=O)Nc1ccc(C(=O)Nc2cccc(Nc3cc(-c4c[nH]c5ccccc45)ncn3)c2)cc1 [THZ-P1-2],anti-proliferative IC50 (in words),AML/ALL cell lines,low micromolar range
same,IC50 (in words),PI4P5Kβ,low micromolar
same,IC50,PIKfyve [3],40 nM
same,"potency at killing cells versus imatinib, nilotinib and dasatinib (in words)",K562 and KU812F,markedly less potent
same,inhibition of PIKfyve in cells (in words),PIKfyve [4]; 1 μM,failed to show inhibition
same,"inhibition of PI-4,5-P2 formation",PI5P4Kβ [1]; 0.7 μM,~50%
same,earliest time of on-target engagement in washout pulldown,"PI5P4K; 1 μM compound treatment, washout at 2 and 4 hours",2 h
same,competition of pulldown by 1 μM dtb-THZ-P1-2 (in words),PI5P4K; pre-treatment of HEK293T cells,compete and block pulldown
same,"inhibition of PI-4,5-P2 formation",PI5P4Kα [2]; 0.7 μM,approximately 75%
same,% DMSO control,PIKfyve [5],6.4 % DMSO control
same,IC50 (in words),PI4P5Kγ,low micromolar
same,nuclear TFEB accumulation (in words),HeLa cells [6],increase
same,covalent labeling,PI5P4Kα [7],100%
same,GFP signal of RFP-GFP-LC3B sensor (in words),HeLa cells [8],marked increase
same,RFP signal of RFP-GFP-LC3B sensor (in words),HeLa cells [8],moderate increase
same,IC50 (in words),[9],micromolar range
same,covalent labeling,PI5P4Kβ [10],100%
same,IC50 (in words),PI4P5Kα,low micromolar
"Cc1cccc(/C=N/Nc2cc(N3CCOCC3)nc(OCCc3ccccn3)n2)c1 [apilimod, reference compound]",concentration causing substantial vacuolar enlargement,PIKfyve [4]; positive control,10 nM
